The source made the active and inactive calls. No cut-off for these calls is given here.
What was measured:
[1] = molecular target: T1, Toll-like receptor 7 (Homo sapiens) (UniProt Q9NYK1); experiment: Inhibition of human TLR7 expressed in HEK293 cells assessed as decrease in R848-induced NF-kappaB activation-mediated SEAP production at 5 uM after 24 hrs by Quanti-blue-based assay relative to control; type: cell-based
T1 sequence (whole entry): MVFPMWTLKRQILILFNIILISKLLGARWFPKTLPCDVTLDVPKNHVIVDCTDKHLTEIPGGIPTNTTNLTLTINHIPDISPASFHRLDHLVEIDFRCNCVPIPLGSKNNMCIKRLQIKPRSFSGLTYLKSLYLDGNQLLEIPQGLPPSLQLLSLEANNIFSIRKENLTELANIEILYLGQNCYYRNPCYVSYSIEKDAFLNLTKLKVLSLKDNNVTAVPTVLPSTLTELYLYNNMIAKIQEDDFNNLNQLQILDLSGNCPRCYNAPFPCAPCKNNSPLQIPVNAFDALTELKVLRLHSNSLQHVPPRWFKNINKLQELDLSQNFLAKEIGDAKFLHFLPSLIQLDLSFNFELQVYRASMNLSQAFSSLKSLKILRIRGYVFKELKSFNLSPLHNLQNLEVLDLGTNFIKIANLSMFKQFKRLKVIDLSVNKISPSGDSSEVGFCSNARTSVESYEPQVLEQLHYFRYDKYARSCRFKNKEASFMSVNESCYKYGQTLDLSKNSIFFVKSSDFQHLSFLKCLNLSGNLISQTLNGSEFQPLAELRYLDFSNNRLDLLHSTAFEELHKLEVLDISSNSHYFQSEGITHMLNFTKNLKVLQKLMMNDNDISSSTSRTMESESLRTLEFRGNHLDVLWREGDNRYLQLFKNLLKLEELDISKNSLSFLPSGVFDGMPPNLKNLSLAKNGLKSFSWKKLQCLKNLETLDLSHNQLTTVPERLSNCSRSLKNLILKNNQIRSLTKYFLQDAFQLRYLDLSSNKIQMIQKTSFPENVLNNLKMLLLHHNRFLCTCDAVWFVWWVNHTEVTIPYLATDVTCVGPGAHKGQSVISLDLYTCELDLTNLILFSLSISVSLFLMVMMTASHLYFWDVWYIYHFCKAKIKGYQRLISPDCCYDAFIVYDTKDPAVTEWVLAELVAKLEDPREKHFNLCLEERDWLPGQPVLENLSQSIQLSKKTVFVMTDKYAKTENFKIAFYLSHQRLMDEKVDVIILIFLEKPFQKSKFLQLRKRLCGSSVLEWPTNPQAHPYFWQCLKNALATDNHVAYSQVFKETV

[2] = molecular target: T2, Protein kinase C (PKC) (Homo sapiens) (UniProt O94806+P41743+P17252+P05129+Q05655+P05771+Q05513+Q02156+P24723+Q15139+Q04759); experiment: (§1) Inhibition of PKC in HEK-blue cells expressing human TLR7 assessed as inhibition of PMA-induced NF-kappaB activation-mediated SEAP production after 24 hrs by Quanti-blue-based assay; type: cell-based
Protein kinase C (PKC) [3] = experiment: as §1; type: cell-based
[4] = molecular target: Proto-oncogene tyrosine-protein kinase Src (Homo sapiens) (UniProt P12931); experiment: Inhibition of SRC (unknown origin) at 5 uM using KVEKIGEGTYGVVYK-amide as substrate by ADP-Glo kinase assay relative to control
Sequence of Proto-oncogene tyrosine-protein kinase Src (Homo sapiens) (P12931 2-536 limits assumed): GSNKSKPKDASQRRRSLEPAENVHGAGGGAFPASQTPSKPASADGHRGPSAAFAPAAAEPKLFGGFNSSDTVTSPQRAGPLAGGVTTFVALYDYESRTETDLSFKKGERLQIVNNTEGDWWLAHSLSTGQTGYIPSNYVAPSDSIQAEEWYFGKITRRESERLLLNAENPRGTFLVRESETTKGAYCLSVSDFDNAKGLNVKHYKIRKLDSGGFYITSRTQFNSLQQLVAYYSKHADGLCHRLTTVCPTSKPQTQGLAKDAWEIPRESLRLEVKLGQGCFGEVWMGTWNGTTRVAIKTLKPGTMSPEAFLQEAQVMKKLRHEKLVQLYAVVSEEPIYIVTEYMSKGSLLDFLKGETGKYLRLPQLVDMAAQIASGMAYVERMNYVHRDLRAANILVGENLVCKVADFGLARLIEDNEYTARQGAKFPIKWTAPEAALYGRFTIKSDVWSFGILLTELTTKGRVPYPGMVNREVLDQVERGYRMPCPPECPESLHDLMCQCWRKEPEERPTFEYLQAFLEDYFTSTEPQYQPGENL

HeLa [5] = experiment: Cell cycle arrest in human HeLa cells assessed as accumulation at G0/G1 phase after 24 hrs by propidium iodide staining based flow cytometry; type: functional
Summary of the method: (§2)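 HeLa cells, 3×10^5/well, attached overnight, switched to serum-free medium for synchronisation, then DMSO or 5, 10, 20 µM for 24 h; cells fixed, PI-stained, G0/G1, S and G2/M fractions by flow cytometry; n = 3, mean ± SD.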

[6] = molecular target: Toll-like receptor 3 (Homo sapiens) (UniProt O15455); experiment: Antagonist activity at human TLR3 expressed in HEK293 cells assessed as decrease in poly I:C-induced NF-kappaB activation-mediated SEAP production at 10^-9 to 10^-5 M after 24 hrs by Quanti-blue-based assay; type: cell-based
Sequence of Toll-like receptor 3 (Homo sapiens) (O15455 whole entry): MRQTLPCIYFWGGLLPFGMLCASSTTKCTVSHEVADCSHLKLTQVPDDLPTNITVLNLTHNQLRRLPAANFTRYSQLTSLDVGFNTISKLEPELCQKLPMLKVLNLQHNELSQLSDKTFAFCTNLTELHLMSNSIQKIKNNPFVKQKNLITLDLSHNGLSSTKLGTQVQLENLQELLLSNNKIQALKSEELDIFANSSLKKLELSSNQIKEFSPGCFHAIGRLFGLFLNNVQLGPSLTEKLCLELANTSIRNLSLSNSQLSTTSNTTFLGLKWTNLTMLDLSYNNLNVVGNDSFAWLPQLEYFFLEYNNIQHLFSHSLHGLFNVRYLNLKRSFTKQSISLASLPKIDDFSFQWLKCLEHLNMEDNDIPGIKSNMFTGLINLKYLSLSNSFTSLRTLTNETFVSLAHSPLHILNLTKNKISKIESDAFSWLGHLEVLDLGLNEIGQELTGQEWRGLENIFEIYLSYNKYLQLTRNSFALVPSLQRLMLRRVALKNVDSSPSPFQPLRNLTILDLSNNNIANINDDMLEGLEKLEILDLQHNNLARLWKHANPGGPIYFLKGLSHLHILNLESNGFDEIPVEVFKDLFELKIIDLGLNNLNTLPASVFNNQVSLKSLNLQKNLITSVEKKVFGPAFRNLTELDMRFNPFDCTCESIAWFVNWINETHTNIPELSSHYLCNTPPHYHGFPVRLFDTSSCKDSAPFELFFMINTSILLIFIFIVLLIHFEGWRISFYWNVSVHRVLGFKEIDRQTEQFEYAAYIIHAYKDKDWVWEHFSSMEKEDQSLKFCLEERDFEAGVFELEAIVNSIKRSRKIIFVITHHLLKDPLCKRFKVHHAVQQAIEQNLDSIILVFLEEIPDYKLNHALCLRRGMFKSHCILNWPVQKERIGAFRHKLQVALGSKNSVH
Summary of the method: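 HEK293 cells stably carrying a human TLR plus an NF-κB-driven SEAP reporter, seeded 5×10^4/well for 24 h at 37 °C, then stimulated: Pam3CSK4 100 µg/mL (TLR1/2), Pam2CSK4 100 µg/mL, poly I:C 5 µg/mL (TLR3), LPS 20 ng/mL (TLR4), flagellin 100 ng/mL (TLR5), R848 1 µg/mL (TLR7, TLR8), CpG-ODN2006 1 µg/mL (TLR9). After 24 h with compound, supernatant mixed with QUANTI-Blue, 1 h 37 °C, OD 620 nm.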

[7] = molecular target: T2, Protein kinase C (PKC) (Homo sapiens); experiment: (§3) Inhibition of PKC in TLR null HEK-blue cells assessed as inhibition of PMA-induced NF-kappaB activation-mediated SEAP production after 24 hrs by Quanti-blue-based assay; type: cell-based
Protein kinase C (PKC) [8] = experiment: as §3; type: cell-based, Homo sapiens
[9] = molecular target: Tyrosine-protein kinase SYK (Mus musculus) (UniProt P48025); experiment: Inhibition of LPS-induced SYK phosphorylation in mouse RAW264.7 cells preincubated for 1 hr followed by LPS stimulation for 30 mins by Western blot method; type: cell-based
Sequence of Tyrosine-protein kinase SYK (Mus musculus) (P48025 whole entry, looked up): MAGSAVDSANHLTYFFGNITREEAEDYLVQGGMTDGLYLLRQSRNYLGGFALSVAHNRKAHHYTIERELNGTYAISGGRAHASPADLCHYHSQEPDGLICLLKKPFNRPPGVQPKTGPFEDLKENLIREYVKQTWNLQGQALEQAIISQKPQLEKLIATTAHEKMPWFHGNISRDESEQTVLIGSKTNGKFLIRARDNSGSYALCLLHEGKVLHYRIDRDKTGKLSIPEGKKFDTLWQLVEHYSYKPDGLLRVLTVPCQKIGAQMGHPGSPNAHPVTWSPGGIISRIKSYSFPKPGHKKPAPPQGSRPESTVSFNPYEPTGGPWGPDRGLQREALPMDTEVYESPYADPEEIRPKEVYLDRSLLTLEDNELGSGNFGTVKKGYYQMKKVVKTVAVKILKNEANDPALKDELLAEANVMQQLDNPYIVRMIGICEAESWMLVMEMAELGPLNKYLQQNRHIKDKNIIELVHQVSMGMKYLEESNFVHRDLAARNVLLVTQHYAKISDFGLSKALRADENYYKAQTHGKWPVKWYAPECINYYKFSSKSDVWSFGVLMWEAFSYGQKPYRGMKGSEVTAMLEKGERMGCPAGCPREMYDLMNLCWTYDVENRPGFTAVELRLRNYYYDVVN
Summary of the method: (§4)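 RAW 264.7 cells, 3×10^6 per dish overnight, pretreated 1 h with 1, 5 or 10 µM, then LPS 100 ng/mL for 15 or 30 min; nuclear/cytoplasmic lysates (20–30 µg) run on 10% SDS-PAGE, immunoblotted for phospho/total proteins, GAPDH loading control, ECL, densitometry; three independent experiments.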

HeLa [10] = experiment: Growth inhibition of human HeLa cells after 48 hrs by WST1 assay; type: functional
[11] = molecular target: Proto-oncogene tyrosine-protein kinase Src (Mus musculus) (UniProt P05480); experiment: Inhibition of LPS-induced SRC phosphorylation in mouse RAW264.7 cells preincubated for 1 hr followed by LPS stimulation for 30 mins by Western blot method; type: cell-based; summary of the method: as §4
Sequence of Proto-oncogene tyrosine-protein kinase Src (Mus musculus) (P05480 2-535 limits assumed): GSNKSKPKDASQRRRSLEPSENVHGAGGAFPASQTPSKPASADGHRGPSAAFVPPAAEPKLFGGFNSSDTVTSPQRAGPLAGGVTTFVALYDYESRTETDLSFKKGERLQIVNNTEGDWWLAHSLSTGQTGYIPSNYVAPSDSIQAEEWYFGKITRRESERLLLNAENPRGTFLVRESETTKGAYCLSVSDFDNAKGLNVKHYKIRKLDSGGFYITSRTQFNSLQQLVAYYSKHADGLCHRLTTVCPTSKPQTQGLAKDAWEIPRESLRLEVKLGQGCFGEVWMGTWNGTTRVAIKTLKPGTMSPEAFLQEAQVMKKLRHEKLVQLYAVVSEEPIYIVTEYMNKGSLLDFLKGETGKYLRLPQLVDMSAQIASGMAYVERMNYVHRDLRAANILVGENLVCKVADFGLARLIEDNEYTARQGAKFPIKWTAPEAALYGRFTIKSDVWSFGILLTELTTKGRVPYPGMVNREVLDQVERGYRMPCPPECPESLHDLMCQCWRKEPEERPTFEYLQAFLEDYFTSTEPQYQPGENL

[12] = molecular target: NF-kappa-B inhibitor alpha (Mus musculus) (UniProt Q9Z1E3); experiment: Inhibition of LPS-induced IkB-alpha phosphorylation in mouse RAW264.7 cells at 1 to 10 uM preincubated for 1 hr followed by LPS stimulation for 15 to 30 mins by Western blot method; type: cell-based; summary of the method: as §4
Sequence of NF-kappa-B inhibitor alpha (Mus musculus) (Q9Z1E3 whole entry): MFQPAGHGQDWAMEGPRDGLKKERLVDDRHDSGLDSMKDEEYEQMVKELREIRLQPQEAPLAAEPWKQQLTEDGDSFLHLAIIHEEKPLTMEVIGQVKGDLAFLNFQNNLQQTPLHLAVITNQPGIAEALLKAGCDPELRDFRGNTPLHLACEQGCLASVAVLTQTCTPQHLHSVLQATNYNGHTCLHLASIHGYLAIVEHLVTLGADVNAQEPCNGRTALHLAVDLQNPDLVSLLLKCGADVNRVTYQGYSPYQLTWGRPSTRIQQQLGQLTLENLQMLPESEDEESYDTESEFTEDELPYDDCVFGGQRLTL

[13] = Inhibition of IFN-gamma-induced NFkappaB activation in mouse RAW264.7 cells assessed as reduction in nitric oxide production after 18 hrs by DAN assay; type: cell-based; details: RAW264.7, 18 h
Summary of the method: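 Mouse RAW 264.7 macrophages stimulated with IFN-γ alongside compound; NF-κB-mediated NO output measured by the 2,3-diaminonaphthalene (DAN) nitrite assay.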

[14] = molecular target: MAP kinase p38 (Mus musculus) (UniProt P47811+O08911+Q9WUI1+Q9Z1B7); experiment: Inhibition of LPS-induced p38 MAPK phosphorylation in mouse RAW264.7 cells at 1 to 10 uM preincubated for 1 hr followed by LPS stimulation for 15 to 30 mins by Western blot method; type: cell-based; summary of the method: as §4
HeLa [15] = experiment: Cell cycle arrest in human HeLa cells assessed as accumulation at G0/G1 phase at 10 uM after 24 hrs by propidium iodide staining based flow cytometry (reference value: 49.4%); type: functional; summary of the method: as §2

With `O=C(NNC(=O)c1csc(-c2ccc(Cl)cc2Cl)n1)c1ccccn1` the inhibition [1] was 99.6%, the inhibition [2] was “Dose-dependent effect” and the IC50 (Protein kinase C (PKC) [3]) was 590 nM. The inhibition [4] was less than 50%, the Activity (HeLa [5]) was “Dose-dependent effect” and the inhibition [6] was “Active”. The inhibition [7] was “Dose-dependent effect”, the IC50 (Protein kinase C (PKC) [8]) was 370 nM and the inhibition [9] was “Dose-dependent effect”. The GI50 (HeLa [10]) was 1350 nM, the inhibition [11] was “Dose-dependent effect” and the inhibition [12] was “Active”. For the same compound, the IC50 [13] was 79 nM, the inhibition [14] was “inactive” and the Activity (HeLa [15]) was 54.7%.
